TDP2 inh: human TDP2 enzyme inhibitors, primary screen, biochemical, epi absorbance, recombinant enzyme | Tyrosyl-DNA phosphodiesterase 2 (Homo sapiens), O95551 | T5PNP hydrolysis, p-nitrophenol absorbance 415 nm | inhibition, % at 12.8 µM | hit rate 0.34% among 370,000 | AID 720702, 2013;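 active = inhibition above the mean of all tested compounds plus 3 SD, set per campaign, cut at about 25% in these data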;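 note: 0% = DMSO with enzyme and 100% = buffer with substrate but no TDP2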
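System: recombinant human TDP2 / Amount: 120 nM TDP2 per well / Also added: 5 mM T5PNP chromogenic substrate / Doses: 12.8 µM single point, 1% DMSO / Incubation: 2 h at 37 °C / Detection: p-Nitrophenol epi absorbance / Evaluation: % inhibition relative to enzyme-containing and enzyme-free wells / Repeats: singlicate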
E coli Lon inh: inhibitors of E. coli Lon protease, primary screen, biochemical, fluorescence polarization; P0A9M0; purified E. coli Lon protease; inhibition, % at 7.94 µM; hit rate 0.42% among 360,000; AID 602123, 2011; in the data active = inhibition above about 13%, passing the limit was not always enough;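 note: 0% = enzyme with probe and DMSO and 100% = no enzyme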
GSTO1 counter: inhibitors of recombinant GSTO1, primary screen, counter-screen for RBBP9 inhibitor project, biochemical, fluorescence polarization; AID 1974, 2009; inhibition, % at 5.96 µM; Glutathione S-transferase omega-1 (Homo sapiens), P78417; activity-based probe fluorescence polarization; hit rate 1.1% among 300,000;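 active = inhibition above the campaign mean inhibition plus 3 SD, cut at about 35% in these data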;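 note: 0% = GSTO1-1 with DMSO and 100% = wells lacking GSTO1-1 enzyme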
Target sequence (P78417 whole entry, looked up): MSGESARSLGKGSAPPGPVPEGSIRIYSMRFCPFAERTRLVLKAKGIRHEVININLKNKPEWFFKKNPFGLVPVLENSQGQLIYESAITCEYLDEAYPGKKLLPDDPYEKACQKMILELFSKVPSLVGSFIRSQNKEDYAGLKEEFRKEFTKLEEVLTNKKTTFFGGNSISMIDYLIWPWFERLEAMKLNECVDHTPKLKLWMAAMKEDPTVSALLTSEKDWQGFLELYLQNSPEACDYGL
PAD4 FP inh: human PAD4 inhibitors, primary screen, biochemical, fluorescence polarization, 1536-well format; recombinant PAD4, RCA probe fluorescence polarization; inhibition, % at 6.36 µM; hit rate 0.41% among 330,000;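 active = percent inhibition above a cutoff equal to the mean of all tested compounds plus 3 SD, cut at about 15% in these data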;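 note: 0% = PAD4 with RCA probe and DMSO and 100% = probe without PAD4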
PRMT1 FP inh: PRMT1 methyltransferase inhibitors, primary screen, biochemical, fluorescence polarization; recombinant PRMT1, activity-based probe fluorescence polarization; hit rate 1.3% among 370,000; AID 652257, 2013; inhibition, % at 2.79 µM; Protein arginine N-methyltransferase 1 (Homo sapiens), Q99873;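 active = inhibition above about 21% made by adding two undisclosed values, limit read from the data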
Target sequence (Q99873 whole entry, looked up): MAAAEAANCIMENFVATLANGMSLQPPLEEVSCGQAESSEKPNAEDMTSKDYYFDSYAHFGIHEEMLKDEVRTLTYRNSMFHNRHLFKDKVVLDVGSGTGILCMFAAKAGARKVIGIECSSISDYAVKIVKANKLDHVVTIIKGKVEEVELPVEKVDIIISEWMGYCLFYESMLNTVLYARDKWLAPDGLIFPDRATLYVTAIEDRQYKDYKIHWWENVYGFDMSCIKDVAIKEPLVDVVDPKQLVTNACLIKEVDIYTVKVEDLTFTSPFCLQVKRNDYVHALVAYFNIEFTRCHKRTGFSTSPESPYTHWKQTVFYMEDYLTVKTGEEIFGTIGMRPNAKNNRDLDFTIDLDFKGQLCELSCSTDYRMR
PAD4 FP conf: human PAD4 inhibitors, confirmation, biochemical, fluorescence polarization | shares compounds with PAD4 FP inh | recombinant PAD4, RCA probe fluorescence polarization | inhibition, % at 6.36 µM | hit rate 28% among 1,200 | AID 488796, 2010;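 active = mean inhibition across replicates above the hit cutoff set by the earlier primary screen, cut at about 15% in these data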;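 note: inhibitors block active-site labeling by the probe so polarization falls; 0% = PAD4 with probe and DMSO and 100% = probe without PAD4 enzyme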
E coli Lon conf: E. coli Lon protease inhibitor retest, confirmation, biochemical, fluorescence polarization | hit rate 31% among 1,400 | purified E. coli Lon | inhibition, % at 7.94 µM | shares compounds with E coli Lon inh | AID 602230, 2012; in the data active = inhibition above about 16%;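 note: 0% = enzyme with probe and DMSO and 100% = no enzyme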
TDP2 inh conf: human TDP2 enzyme inhibitors, retest, confirmation, biochemical, epi absorbance, recombinant enzyme; shares compounds with TDP2 inh; absorbance read-out; inhibition, % at 12.8 µM; hit rate 22% among 1,100; in the data active = inhibition above about 25%;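 note: 0% = vehicle with enzyme and 100% = no enzyme buffer only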
An asterisk follows results filed as active; x = no result given; + = active, no number; ! = not active in a repeat. Hits are enriched below; roughly 2.5% of the tested compounds scored in any of these assays.

SMILES | TDP2 inh | E coli Lon inh | GSTO1 counter | PAD4 FP inh | PRMT1 FP inh | E coli Lon conf | others
O=c1cc(-c2ccc(Br)cc2)[nH][nH]1 | 51* | 1 | 24 | 56* | -1 | x | PAD4 FP conf=-1;TDP2 inh conf=10
Cc1cc(=O)n(CC(=O)NCCN2CCOCC2)c2c1c(C)nn2-c1ccccc1 | x | 17* | -2 | -4 | x | -1
Cc1onc(-c2ccccc2Cl)c1C(=O)NCc1ccc2c(c1)cc(C)n2C | 1 | 36* | 13 | 38* | 1 | 15 | PAD4 FP conf=11
CN(C)Cc1c(O)ccc2c3c(c(=O)oc12)CCCCC3 | 2 | 5 | 3 | 2 | 4 | x
Cc1sc(NC(=O)CSC2=NCCS2)nc1-c1ccccc1 | 4 | 1 | 0 | 19* | 4 | x | PAD4 FP conf=17*
Cc1ccc2c3c(cccc13)-c1ccccc1C2=O | 5 | 40* | -4 | 0 | 6 | 20*
COc1ccc(C2CC(=O)Oc3cc(OC)ccc32)cc1 (stereo unspecified) | 1 | 2 | x | -4 | 4 | x
C[C@@H]1ON(C)[C@H]2C[C@H]3c4[nH]c5c(-c6cc(Cl)cc(Cl)c6)cccc5c4CCN3C(=O)[C@@H]12 | -9 | x | x | x | -4 | x
CC1=NN(c2ccc(C)c(C)c2)C(=O)/C1=C/c1ccc2c(c1)n(C)c(=O)n2C | 53* | -4 | 37* | 48* | 0 | x | PAD4 FP conf=5;TDP2 inh conf=31*
COc1ccc(C)cc1Nc1n[n+](C)c(-c2c3ccccc3cc3ccccc23)s1 | 2 | x | 7 | 51* | 3 | x | PAD4 FP conf=10
O=[N+]([O-])c1ccc(Nc2nc(N3CCOCC3)nc(N3CCOCC3)n2)cc1 | -21 | 17* | -3 | -1 | 12 | -2
N#Cc1c(NCCCO)nc(-c2ccccc2)c2c1CCCC2 | -6 | 14* | -7 | 3 | 1 | -3
N#CC(C#N)=C1C=C2C=C(N3CCCCCC3)CCC2CC1 (stereo unspecified) | -8 | 151* | x | x | -50 | -95
CCOc1ccc(CC(=O)OCc2cc(=O)n3cc(Br)ccc3n2)cc1 | -7 | 42* | 11 | -1 | -1 | 8
O=C1CC(N2CCSCC2)C(=O)N1c1ccc(Br)cc1 (stereo unspecified) | 0 | 9 | 0 | -1 | 14 | x
CCOc1ncccc1C(=O)Nc1cccc(-n2cnnn2)c1C | -20 | -8 | x | 1 | -7 | x
CC1(c2ccc3c(c2)OCCO3)NC(=O)N(CC(=O)Nc2ccccc2)C1=O (stereo unspecified) | -2 | -5 | x | -10 | 4 | x
Cc1ccc(NC(=O)C2CCN(c3nnc(-n4cccc4)s3)CC2)cc1C | -7 | x | x | x | -2 | x
CCOC(=O)C1=C(COC(=O)C(C)(C)Oc2ccc(Cl)cc2)NC(=O)NC1C (stereo unspecified) | 1 | -5 | x | 1 | -10 | x
Cc1ccc(C)c(NC(=S)/C(=C(\[O-])c2ccc(Cl)s2)[n+]2ccccc2)c1 | -6 | -2 | 4 | -3 | 8 | x
CCOc1ncccc1C(=O)OCC(=O)Nc1cc(S(=O)(=O)N(CC)CC)ccc1C | -1 | 13* | 3 | 0 | 1 | -2
O=C(NCCN1CCC(Cc2ccccc2)CC1)C1CCCN(S(=O)(=O)c2ccc(Cl)s2)C1 (stereo unspecified) | -5 | x | x | x | -10 | x
Cc1cc(C(=O)COC(=O)c2cccc(O)c2)c(C)n1C1CC1 | -6 | 28* | x | -2 | -4 | -34
Cc1ccc(S(=O)(=O)NCC2CN(S(=O)(=O)c3ccc(C)cc3)c3ccccc3C(=O)N2c2ccc(F)cc2)cc1 (stereo unspecified) | -11 | x | x | x | -2 | x
COc1ccc(-n2c(C)cc(C(=O)CN3C(=O)c4ccccc4C3=O)c2C)cc1 | 11 | -1 | -7 | 5 | -1 | x
SMILES | TDP2 inh | E coli Lon inh | GSTO1 counter | PAD4 FP inh | PRMT1 FP inh | E coli Lon conf | others
CC(=O)Nc1ccc(N2C(=O)c3cccc4c(O)ccc(c34)C2=O)cc1 | 7 | + | 25 | 39* | 109* | + | PAD4 FP conf=36*
CCC1(c2ccccc2)NC(=O)N(CC(=O)Nc2cc(Cl)ccc2N2CCOCC2)C1=O (stereo unspecified) | 6 | 17* | -6 | -6 | -5 | -14
O=C(OCC#CCSc1nnc(-c2cccc3ccccc23)o1)c1csc2ccccc12 | 10 | x | x | x | 1 | x
COC(=O)[C@]12C[C@H](CC(=O)N3CCN(C(=O)C4CC4)CC3)C(=O)N(CCc3ccc(OC)c(OC)c3)C1=C[C@H](C(C)(C)C)O[C@@H]2C | 1 | x | x | x | 1 | x
CC(C)(C)c1cc[n+](-c2[nH]c(=O)sc2/C=N/NC([S-])=Nc2ccccc2)cc1 | -5 | 165* | 31 | 17* | 116* | 71* | PAD4 FP conf=13
CC(=O)Nc1ccccc1O | 2 | -1 | 5 | -4 | -1 | x
COC(=O)[C@]12C[C@H](CC(=O)NCCC(C)C)C(=O)N(CCc3ccc(OC)c(OC)c3)C1=C[C@H](C(C)C)O[C@@H]2C1CC1 | -5 | x | x | x | -2 | x
Cc1cc(NS(=O)(=O)C2CCN(C(=O)Cc3ccc(Cl)c(Cl)c3)CC2)no1 | 4 | x | x | x | 2 | x
Cc1ccc(NC(=O)c2ccccc2)cc1 | -3 | -12 | 10 | 1 | 2 | x
COc1cccc(-c2cc(=O)[nH][nH]2)c1 | 77* | 6 | 17 | 38* | 5 | x | PAD4 FP conf=-5;TDP2 inh conf=0
CN1CC=C2C(C#N)=C(N)C(C#N)(C#N)C(c3ccsc3)C2C1 (stereo unspecified) | 8 | 60* | -1 | 15* | 17 | 32* | PAD4 FP conf=6
CC1(C)Cc2c(c(-c3ccco3)[nH]c(=O)c2C#N)CS1 | 3 | 34* | 18 | 26* | 74* | 29* | PAD4 FP conf=5
O=c1oc2ccccc2c(O)c1Sc1c(O)c2ccccc2oc1=O | x | 28* | x | x | x | 35*
COc1cccc(-c2cnc3c(NC(C)=O)cc(-c4ccc(C(=O)NC5CC5)cc4)cn23)c1 | -1 | -10 | x | x | 4 | x
O=C([O-])c1ccccc1-[n+]1c(-c2ccccc2)cc(-c2ccccc2)cc1-c1ccccc1 | -5 | -10 | 6 | -6 | 0 | x
O=C(Nc1ccc(S(=O)(=O)Nc2ncccn2)cc1)c1ccc2ncsc2c1 | -3 | -12 | -6 | 18* | 24* | x | PAD4 FP conf=10
COc1cc(/C=C2/C(=N)N3C(=NC2=O)SN=C3S(C)(=O)=O)ccc1OS(=O)(=O)c1ccccc1 | x | x | -37 | -3 | x | x
CC(=O)c1ccc(NC(=S)Nc2ccc(N3CCOCC3)cc2)cc1 | 28* | 0 | 24 | 20* | 13 | x | PAD4 FP conf=2;TDP2 inh conf=8
CC(C)(C)N(Cc1ccc2c(c1)OCO2)C(=O)/C=C\S(=O)c1ccccc1 (stereo unspecified) | 3 | 5 | x | x | -1 | x
CN(CCCOC(=O)CC1C=CCC1)C1CN(Cc2cn(Cc3ccccc3Cl)nn2)S(=O)(=O)C1 (stereo unspecified) | -7 | x | x | x | 2 | x
O=C1C(Br)=Cc2cccc3cccc1c23 | 4 | 68* | 6 | 91* | 13 | 57* | PAD4 FP conf=62*

From PubChem BioAssay
